{"data": "Measurements collected from several papers", "target": "Platelet-derived growth factor receptor beta (PDGFRB, Homo sapiens, UniProt P09619)", "note": "Protocols differ between the studies behind these lines."}
{"SMILES": "COc1ccc2c(Oc3ccc4c(C(=O)Nc5ccccc5N)cccc4c3)ccnc2c1", "observed": "enzyme activity", "action": "inhibitor", "quantity": "IC50", "result": "93 nM"}
{"SMILES": "Cc1ccc(NC(=O)c2ccc(CN3CCS(=N)(=O)CC3)cc2)cc1Nc1nccc(-c2cccnc2)n1", "observed": "binding", "technique": "competition with immobilised ligand", "quantity": "Kd", "result": "19 nM"}
{"SMILES": "CCN1CCN(Cc2ccc(C(=O)Nc3ccc(C)c(Oc4ccc5c(c4)CC(=O)N5)c3)cc2C(F)(F)F)CC1", "observed": "enzyme activity", "action": "inhibitor", "quantity": "IC50", "result": "> 10000 nM"}
{"SMILES": "Cc1ccc(NC(=O)c2ccc(C)c(C(F)(F)F)c2)cc1C#Cc1nn(C2CCC(O)CC2)c2ncnc(N)c12 (centres unmarked)", "observed": "enzyme activity", "action": "inhibitor", "technique": "radiometric", "quantity": "IC50", "result": "> 10000 nM"}
{"SMILES": "FC(F)(F)c1ccc(CNc2ccc(Cc3c[nH]c4ncc(Cl)cc34)cn2)cn1", "observed": "enzyme activity", "action": "inhibitor", "quantity": "IC50", "result": "8 nM"}
{"SMILES": "C=CC(=O)Nc1cccc(CN2C(=O)N(c3c(Cl)c(OC)cc(OC)c3Cl)Cc3cnc(NCCCCN(CC)CC)nc32)c1", "observed": "binding", "technique": "competition with immobilised ligand", "quantity": "Kd", "result": "480 nM"}
{"SMILES": "Cc1cnc(-c2ccc(-c3ccc(NC(=O)Nc4c(F)cc(F)cc4F)cc3F)c3c2C(=O)NC3)[nH]1", "observed": "binding", "technique": "competition with immobilised ligand", "quantity": "Kd", "result": "0.4 nM"}
{"SMILES": "Cc1cc(Nc2cc3ncccc3c(N[C@@H]3C[C@H]4CC[C@@H](C3)N4CCC#N)n2)n[nH]1", "observed": "binding", "technique": "competition with immobilised ligand", "quantity": "Kd", "result": "68 nM"}
